Measurements of several laboratories.
Each line is one published result; the experiments were not run side by side.
Target: Activin receptor type-1B (ACVR1B, Homo sapiens, UniProt P36896)
Residues used in one study (P36896 24-505): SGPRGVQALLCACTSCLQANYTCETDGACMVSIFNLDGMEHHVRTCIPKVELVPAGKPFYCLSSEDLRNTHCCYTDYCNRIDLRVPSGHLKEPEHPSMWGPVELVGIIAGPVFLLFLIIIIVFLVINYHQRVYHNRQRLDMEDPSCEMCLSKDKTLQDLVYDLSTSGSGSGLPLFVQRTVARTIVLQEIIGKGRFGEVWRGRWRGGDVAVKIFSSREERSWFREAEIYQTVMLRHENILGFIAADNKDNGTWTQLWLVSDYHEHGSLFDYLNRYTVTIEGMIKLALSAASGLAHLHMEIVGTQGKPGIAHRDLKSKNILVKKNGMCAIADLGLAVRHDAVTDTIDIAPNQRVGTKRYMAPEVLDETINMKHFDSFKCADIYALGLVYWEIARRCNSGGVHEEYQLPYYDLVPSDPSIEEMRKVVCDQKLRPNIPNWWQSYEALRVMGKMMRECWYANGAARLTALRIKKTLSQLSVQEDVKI

For `COc1ccc2oc(-c3ccc4nc(N)oc4c3)c/c(=N\c3ccccc3NC(=O)CCN)c2c1`, the remaining binding was 108% (binding; 1 µM).
`C=CC(=O)N1CCC([C@@H]2CCNc3c(C(N)=O)c(-c4ccc(Oc5ccccc5)cc4)nn32)CC1` has an inhibition of 5% (enzyme activity, inhibitor; 1 µM).
With `C#Cc1cnc(Nc2ccnc(CO)c2)nc1Nc1ccccc1S(C)(=O)=NC#N` (stereo not drawn) the remaining signal was 52% (cell-free assay; 1 µM).
The inhibition of `CC#CC(=O)N1CCC[C@H]1c1nc(-c2ccc(C(=O)Nc3ccccn3)cc2)c2c(N)nccn12` is reported as 1% (enzyme activity, inhibitor; 1 µM).
`CCCCC(=O)Nc1ccc(-c2ccc3ncn(CCC)c(=O)c3c2)cn1` has a remaining binding of 87% (binding, competition with immobilised ligand; 0.5 µM).
With `C[C@H]1CC[C@H](n2c3cnccc3c3cnc(Nc4ccc5c(n4)CCN(C(=O)CO)C5)nc32)CC1` the remaining binding was 96% (cell-free assay, competition with immobilised ligand; 1 µM).
`C1=C/COCc2cc(ccc2OCCN2CCCC2)Nc2nccc(n2)-c2cccc(c2)COC/1` has a remaining binding of 91% (binding; 0.1 µM).
For `N#Cc1ccc(NC(=O)Nc2ccccc2)cc1`, the remaining binding was 100% (cell-free assay, competition with immobilised ligand; 25 µM).
`Cc1ccc(NC(=O)c2ccnc(C(F)(F)F)c2)cc1-c1cc(OCCO)nc(N2CCOCC2)c1` has a remaining binding of 99% (binding, competition with immobilised ligand; 1 µM).
